High-throughput results (PubChem)
PRMT1 FP inh – inhibitors of human PRMT1; inhibition, % at 2.79 µM; recombinant PRMT1, activity-based probe fluorescence polarization; Q99873; 370,000 tested, 1.3% active;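 active = inhibition above about 21% made by adding two undisclosed values, limit read from the data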
Target sequence (Q99873 whole entry, looked up): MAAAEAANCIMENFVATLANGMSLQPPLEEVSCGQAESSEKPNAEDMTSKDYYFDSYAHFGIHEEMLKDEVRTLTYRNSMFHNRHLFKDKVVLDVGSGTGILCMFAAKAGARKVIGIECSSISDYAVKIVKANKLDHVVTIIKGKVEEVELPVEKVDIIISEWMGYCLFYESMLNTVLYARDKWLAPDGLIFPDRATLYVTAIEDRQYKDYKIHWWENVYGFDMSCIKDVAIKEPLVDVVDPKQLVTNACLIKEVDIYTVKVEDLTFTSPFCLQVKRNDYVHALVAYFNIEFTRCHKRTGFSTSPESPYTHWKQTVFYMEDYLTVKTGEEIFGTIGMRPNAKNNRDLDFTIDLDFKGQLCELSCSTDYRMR
SIAE primary – human SIAE inhibition, primary screen; Q9HAT2; 370,000 tested, 0.69% active; AID 1053197; inhibition, % at 9.66 µM; SIAE FP-Rh probe binding, fluorescence polarization;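 active = inhibition above a cutoff: mean of compounds within the control limits plus 3 SD of those, cut at about 17% in these data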
mABHD4 FP – ABHD4 (mouse) inhibition, primary FP screen; Q8VD66; 370,000 tested, 0.54% active; purified mABHD4, FP-Rh probe fluorescence polarization; inhibition, % at 8.92 µM;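 active = inhibition exceeding the mean over every tested compound plus 3 SD, cut at about 30% in these data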
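Material: mouse ABHD4 enzyme, wild type; Benchmarks: S159A mutant high control, sample median low control; Buffer or medium: HEPES pH 7.0, NaCl, Pluronic buffer; Signal: fluorescence polarization; Read-out: percent inhibition of probe binding, normalized to plate controls; Timing: pre-incubation 45 min, probe exposure 60 min, at 25 °C; Dosing: 8.92 µM, single dose.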
TCR CD3 inh – human TCR-CD3 binding inhibition; TAMRA-labeled TCR probe fluorescence, biochemical; inhibition, % at 9.4 µM; 360,000 tested, 0.37% active; in the data active = inhibition above about 19%;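 also: recombinant mutant TCR 2C K166C tagged with TAMRA read by polarization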
HTRA1 inhibitor – inhibitors of human serine peptidase HTRA1. AID 504803. inhibition, % at 5.96 µM. recombinant HTRA1, FP-rhodamine activity-based probe, fluorescence polarization. 340,000 tested, 0.5% active. Q92743; in the data active = inhibition above about 36%
PRMT1 inh conf – confirmation of human PRMT1 inhibitors; AID 687036; inhibition, % at 2.79 µM; shares compounds with PRMT1 FP inh; 3,300 tested, 42% active; recombinant His-PRMT1, activity-based probe fluorescence polarization;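 active = mean inhibition across replicates above the hit cutoff derived for the earlier primary screen, cut at about 22% in these data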
ABHD4 confirm – ABHD4 (mouse) inhibition, FP confirmation; shares compounds with mABHD4 FP; 1,800 tested, 55% active; inhibition, % at 8.92 µM; purified mABHD4, FP-Rh probe fluorescence polarization;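 active = mean inhibition across replicates above the hit cutoff set in the primary screen, cut at about 30% in these data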
SIAE confirm – confirmation of human SIAE inhibitors; shares compounds with SIAE primary; SIAE FP-Rh activity-based probe, fluorescence polarization; inhibition, % at 9.66 µM; 2,300 tested, 13% active; AID 1117263;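 active = mean inhibition of the replicates above the hit cutoff set in the primary screen, cut at about 17% in these data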;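 also: inhibitors lower polarization as more probe stays unbound to SIAE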
Numbers stand for hits; n = inactive; x = no result given. This is a sample that favours compounds with a hit; in the whole collection about 2.7% have one here.

SMILES	PRMT1 FP inh	SIAE primary	mABHD4 FP	TCR CD3 inh	HTRA1 inhibitor	PRMT1 inh conf	ABHD4 confirm	others
COc1ccc(N2C(=O)C(Cl)=C(N3CCOCC3)C2=O)cc1	n	n	n	n	n	x	x
O=C(CSC1=NCCN1)NC(c1ccccc1)c1ccccc1	41	n	n	n	n	26	x
CC(C)c1ccc(NC(=O)C(c2ccccc2)N2CCN(C=O)CC2)cc1 (stereo not given)	n	n	n	n	n	x	x
Cc1noc(C)c1S(=O)(=O)N(C)C[C@H]1Oc2c(NS(=O)(=O)c3cn(C)cn3)cccc2C(=O)N([C@H](C)CO)C[C@@H]1C	n	n	n	n	n	x	x
Cc1cccc(C)c1NC(=O)CNC(=O)c1c(-c2ccccc2)noc1C	n	n	n	n	n	x	x
CCOC(=O)c1sc(NC(=O)C(C)C)c(C#N)c1C	29	n	n	n	n	n	x
O=c1c(-c2ccco2)nc2ccccc2n1C(c1ccccn1)c1nc2ccccc2[nH]1 (stereo not given)	57	n	38	n	x	n	n
Cc1ccc(NC(=S)NNc2ccc([N+](=O)[O-])cc2S(=O)(=O)Nc2ccccc2C(=O)O)cc1C	27	n	46	n	n	39	85
Cc1cc(/C=C2/NC(=O)N(Cc3ccccc3F)C2=O)c(C)n1C	n	n	n	n	n	x	x
C/C=C/COC(=O)c1[nH]c2c(c1C)C(=O)CC(c1ccco1)C2 (stereo not given)	43	n	32	n	n	n	n
Cc1ccc(-c2cc(C(=O)N3CC(C)CC(C)C3)c3ccccc3n2)o1 (stereo not given)	64	n	n	n	n	29	x
COc1ccc(NC(=O)NNC(=O)c2cc(C3CC3)nc3ccccc23)c(OC)c1	n	n	n	n	n	x	x
O=C(CNC(=O)Cc1ccccc1)N=Nc1c(O)[nH]c2ccccc12	n	n	n	n	n	x	x
CN(C)C(=O)C[C@H]1C[C@@H]2c3cc(NC(=O)NC4CCCC4)ccc3O[C@@H]2[C@@H](CO)O1	n	n	n	n	x	x	x
O=C(NCc1ccncc1)C1Cc2c(-c3ccccc3Oc3ccccc3)ccnc2O1 (stereo not given)	n	n	n	n	x	x	x
NNc1nc2sc3c(c2c(=O)[nH]1)CCc1ccccc1-3	61	n	58	n	n	n	n
O=C(CSC1=NNC(c2ccccn2)S1)Nc1cccc(Cl)c1 (stereo not given)	61	n	36	n	x	41	n
CC(=O)c1c(N2CCN(C)CC2)nc(=S)n(Cc2ccccc2)c1C	39	n	n	n	n	n	x
COc1cc(/C=C2/C(=O)NN(c3ccc(C)c(Cl)c3)C2=O)cc([N+](=O)[O-])c1O	28	n	63	n	n	n	56
N#CCc1c(C#N)c(N)nc(N2CCCC(O)C2)c1C#N (stereo not given)	31	n	n	n	n	n	x
CC(C)C[C@H]1COc2cc(Br)ccc2S(=O)(=O)N1Cc1ccc(F)cc1F	n	n	n	n	x	x	x
O=C(O)CCC(=O)Nc1ccc(N2CCCCCC2)cc1	31	n	32	n	n	n	n
CC1OC2CC(=O)OC2C2=C1C(=O)c1c(O)cccc1C2=O (stereo not given)	90	n	38	n	x	73	35
COc1ccc(C(=O)NCc2ccc3c(c2)cc(C)n3C)cc1	n	n	n	n	n	x	x
O=C(c1ccccc1OCc1ccccc1)N(Cc1ccccn1)CC1CCCO1 (stereo not given)	n	n	n	x	x	x	x
SMILES	PRMT1 FP inh	SIAE primary	mABHD4 FP	TCR CD3 inh	HTRA1 inhibitor	PRMT1 inh conf	ABHD4 confirm	others
O=C1S/C(=C\C=C\c2ccco2)C(=O)N1c1ccccc1	40	21	n	n	n	n	x	SIAE confirm=n
CC1=C(O)C(=O)C(C2=C(O)C(=O)C(C)=C(O)C2=O)=C(O)C1=O	29	n	40	n	n	34	38
CN1CC=C2C(C#N)=C(N)C(C#N)(C#N)[C@H](c3cccc(Cl)c3)C2C1 (stereo not given in full)	26	n	31	n	n	n	n
CC(C)(C)C(=O)/C=C/Nc1ccccc1O	26	n	30	n	n	n	n
Nc1ccc2cc3[nH]c4cc(N)ccc4c3nc2c1	156	n	36	n	n	n	72
O=c1nc2s/c(=C\c3ccc(-c4ccccc4[N+](=O)[O-])o3)c(=O)n2nc1-c1ccccc1	59	22	40	n	n	n	34	SIAE confirm=n
CCN(C(=O)COC(=O)c1c2c(nc3ccccc13)/C(=C/c1ccccc1)CC(C)C2)C1CCS(=O)(=O)C1 (stereo not given)	n	n	n	n	n	x	x
COc1ccc(S(=O)(=O)N(C)C[C@@H]2OCCCC[C@H](C)Oc3ccc(NC(=O)Nc4ccc(C(F)(F)F)cc4)cc3C(=O)N([C@H](C)CO)C[C@H]2C)cc1	n	n	n	n	n	x	x
Oc1c(N=Nc2ccc(F)cc2)ccc2ccccc12	n	n	n	n	n	x	x
O=C(O)c1ccc(/C=N\Nc2ccc(S(=O)(=O)N3CCOCC3)cc2[N+](=O)[O-])cc1	n	n	n	n	n	x	x
O=C1/C(=C/c2ccco2)SC(=S)N1CCC(=O)N1CCCCC1CCO (stereo not given)	26	n	30	n	n	n	n
O=C1C(Br)=C(c2ccccc2)C(c2ccccc2)=C1c1ccccc1	x	x	x	x	n	x	x
O=C(CCN1C(=O)/C(=C/c2ccc(F)cc2)SC1=S)NCCCn1ccnc1	n	n	n	n	n	x	x
COc1cccc2c1C(=O)c1ccc3ccccc3c1C2=O	x	x	x	x	n	x	x
O=C(NCC1COCCO1)C1CCN(S(=O)(=O)c2ccc(Br)s2)CC1 (stereo not given)	n	n	n	x	x	x	x
CC(CN1CCC(O)CC1)c1ccccc1 (stereo not given)	n	n	n	n	n	x	x
Cc1cc(C)c2c(N)c(C(=O)NN3CC(=O)N(c4ccccc4)CC3=O)sc2n1	n	n	n	n	n	x	x
CCOc1ccc(-n2c(COc3ccccc3)nnc2SCC(=O)Nc2ccc3c(c2)OCCO3)cc1	n	n	n	x	x	x	x
Cc1ccc2c(c1)Sc1c(ccc3ccccc13)N2	26	n	30	n	n	n	38
c1cncc(CNc2ccc3c(c2)OCO3)c1	75	n	n	n	n	n	x
CCCCCCC1/C(=N\NC(=O)c2ccccc2)CCC1C(=O)OC (stereo not given)	n	n	n	n	n	x	x
Cc1ccc(C(=O)/C=C/c2ccc(-c3ccccc3[N+](=O)[O-])o2)cc1	34	n	36	n	n	n	n
CCCCCn1nnnc1C1(C)CCC(=O)N1Cc1ccco1 (stereo not given)	n	n	n	n	x	x	x
